Experimental data taken from ChEMBL document CHEMBL4433206, “Novel Lysine-Based Thioureas as Mechanism-Based Inhibitors of Sirtuin 2 (SIRT2) with Anticancer Activity in a Colorectal Cancer Murine Model” (J Med Chem, 2019).
Calls of active or inactive are those of the source. The rule behind the calls is not given here.

What was measured:
[1] = biological target: T1, NAD-dependent protein deacetylase sirtuin-2 (Homo sapiens, UniProt Q8IXJ6); assay: Inhibition of recombinant human N-terminal His6-tagged/SUMO-fused SIRT2 (38 to 356 residues) expressed in Escherichia coli BL21 assessed as reduction in deacetylase activity using acetylated H3K9 as substrate preincubated for 15 mins followed by substrate addition and measured after 6 mins by UV-HPLC analysis
T1 sequence (Q8IXJ6 whole entry): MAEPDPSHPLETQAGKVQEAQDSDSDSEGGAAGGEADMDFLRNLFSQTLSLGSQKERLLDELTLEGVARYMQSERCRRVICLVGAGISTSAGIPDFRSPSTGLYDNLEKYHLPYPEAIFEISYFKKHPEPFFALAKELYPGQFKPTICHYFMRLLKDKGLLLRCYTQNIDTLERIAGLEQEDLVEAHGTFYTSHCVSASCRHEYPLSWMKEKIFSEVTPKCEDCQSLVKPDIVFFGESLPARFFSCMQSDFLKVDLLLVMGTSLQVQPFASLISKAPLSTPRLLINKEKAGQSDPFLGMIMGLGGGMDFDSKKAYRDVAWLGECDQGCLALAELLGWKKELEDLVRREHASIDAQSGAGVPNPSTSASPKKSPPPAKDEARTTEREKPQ

[2] = biological target: T2, NAD-dependent protein deacetylase sirtuin-1 (Homo sapiens, UniProt Q96EB6); assay: Inhibition of human SIRT1 deacetylase activity using acetylated H3K9 as substrate preincubated for 15 mins followed by substrate addition and measured after 3 mins by UV-HPLC analysis
T2 sequence (Q96EB6 whole entry): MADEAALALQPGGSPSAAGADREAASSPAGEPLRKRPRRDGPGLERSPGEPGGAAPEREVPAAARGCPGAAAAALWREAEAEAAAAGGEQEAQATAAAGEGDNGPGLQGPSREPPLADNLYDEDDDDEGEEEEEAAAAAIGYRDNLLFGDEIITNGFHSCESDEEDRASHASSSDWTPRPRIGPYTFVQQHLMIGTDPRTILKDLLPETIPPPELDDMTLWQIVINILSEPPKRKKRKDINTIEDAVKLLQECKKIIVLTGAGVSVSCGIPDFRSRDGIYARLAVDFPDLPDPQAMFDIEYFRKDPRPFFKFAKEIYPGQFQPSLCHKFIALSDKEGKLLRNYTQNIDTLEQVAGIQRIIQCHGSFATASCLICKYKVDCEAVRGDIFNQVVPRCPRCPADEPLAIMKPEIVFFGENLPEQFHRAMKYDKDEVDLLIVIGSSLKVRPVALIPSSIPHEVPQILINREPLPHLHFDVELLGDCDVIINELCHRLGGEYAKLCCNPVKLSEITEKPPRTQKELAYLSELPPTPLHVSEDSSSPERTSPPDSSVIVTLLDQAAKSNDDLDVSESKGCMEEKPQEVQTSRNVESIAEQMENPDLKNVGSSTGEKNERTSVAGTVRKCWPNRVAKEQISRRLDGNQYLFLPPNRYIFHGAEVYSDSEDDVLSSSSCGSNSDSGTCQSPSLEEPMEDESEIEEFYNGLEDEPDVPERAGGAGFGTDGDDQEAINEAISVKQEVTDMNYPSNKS

[3] = biological target: T3, NAD-dependent protein deacetylase sirtuin-3, mitochondrial (Homo sapiens, UniProt Q9NTG7); assay: Inhibition of human SIRT3 assessed as reduction in deacetylase activity using acetylated H3K9 as substrate preincubated for 15 mins followed by substrate addition and measured after 15 mins by UV-HPLC analysis
T3 sequence (Q9NTG7 whole entry): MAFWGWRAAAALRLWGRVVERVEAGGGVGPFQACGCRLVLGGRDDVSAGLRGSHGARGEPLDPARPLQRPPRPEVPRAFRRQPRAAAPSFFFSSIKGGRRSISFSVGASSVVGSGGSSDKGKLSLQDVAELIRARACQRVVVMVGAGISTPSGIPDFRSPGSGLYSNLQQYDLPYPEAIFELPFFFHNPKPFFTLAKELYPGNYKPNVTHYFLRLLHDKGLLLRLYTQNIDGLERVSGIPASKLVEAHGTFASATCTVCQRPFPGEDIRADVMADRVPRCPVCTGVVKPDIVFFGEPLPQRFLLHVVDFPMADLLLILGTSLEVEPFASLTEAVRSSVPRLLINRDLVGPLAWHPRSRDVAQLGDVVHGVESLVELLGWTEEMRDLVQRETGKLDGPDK

[4] = Cytotoxicity against human HME1 cells after 72 hrs by CellTiter-Blue assay; assay type: cell-based
Method in brief: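 Cells were seeded per well (HCT116 1000; MDA-MB-231, MDA-MB-468, NCI-H23, A549, SW948 2000; MCF7, BxPC-3, HME1 3000) and left 20 h at 37 °C. Inhibitor was added at 1–100 μM final for 72 h at 37 °C. CellTiter-Blue was then added for 4 h, and fluorescence was read at ex 560/em 590 nm.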

[5] = biological target: T4, NAD-dependent protein deacetylase sirtuin-2 (Homo sapiens) (UniProt Q8IXJ6); assay: Inhibition of SIRT2 in human HCT116 cells assessed as increase in alpha-tubulin acetylation at 25 uM incubated for 6 hrs by DAPI staining-based laser scanning confocal microscopic analysis; assay type: cell-based
T4 sequence (whole entry): T1 sequence (Q8IXJ6 whole entry)
Method in brief: (§1)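 HCT116 cells were seeded at 400 000 on poly-D-lysine-coated glass-bottom dishes and grown 24 h. Cells were treated with DMSO or inhibitor for 6 h at 37 °C, fixed in ice-cold methanol, and blocked in TBS/0.1% Triton X-100/5% BSA. They were stained with anti-acetyl α-tubulin (1:100, overnight, 4 °C), then Cy3 anti-mouse, and mounted with DAPI. Imaging was by confocal microscopy.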

[6] = biological target: T4, NAD-dependent protein deacetylase sirtuin-2 (Homo sapiens); assay: Inhibition of SIRT2 in human HCT116 cells assessed as increase in alpha-tubulin acetylation at 50 uM incubated for 6 hrs by DAPI staining-based laser scanning confocal microscopic analysis; assay type: cell-based; method in brief: as §1
[7] = biological target: T5, NAD-dependent protein deacetylase sirtuin-1 (Homo sapiens) (UniProt Q96EB6); assay: Inhibition of SIRT1 in human HCT116 cells assessed as increase in acetylated p53 K382 level at 25 uM after 6 hrs by Western blot analysis; assay type: cell-based
T5 sequence (whole entry): T2 sequence (Q96EB6 whole entry)

[8] = species on record: Homo sapiens; assay: Selectivity ratio of IC50 for human SIRT1 to IC50 for recombinant human N-terminal His6-tagged/SUMO-fused SIRT2 (38 to 356 residues) expressed in Escherichia coli BL21
Method in brief: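 Purified human sirtuin (SIRT1 0.05 μM, SIRT2 0.2 μM) in 20 mM Tris, 1 mM NAD⁺, 1 mM DTT, pH 8.0 was preincubated with inhibitor (0.002–417 μM, duplicate, DMSO control) for 15 min at 37 °C. Acetyl-H3K9 peptide (10 μM) was then added, and the reaction ran at 37 °C (SIRT1 3 min, SIRT2 6 min; 10–18% conversion). It was quenched with HCl/acetic acid and analysed by reverse-phase HPLC with UV at 215/326 nm.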

[9] = biological target: T5, NAD-dependent protein deacetylase sirtuin-1 (Homo sapiens); assay: Inhibition of SIRT1 in Trichostatin A treated human HCT116 cells assessed as increase in acetylated p53 K382 level after 6 hrs by Western blot analysis
Method in brief: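 HCT116 cells were seeded at 400 000 per well, grown 24 h, then cotreated with 400 nM TSA and inhibitor (25 μM, or 10–50 μM) for 6 h at 37 °C. Cells were lysed in 4% SDS buffer, pH 7.4. 50 μg of lysate was resolved by 12% SDS-PAGE and blotted for acetyl-p53 K382 antibody, with β-actin as loading control. Detection was by ECL.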

Row | SMILES | IC50 [1] [nM] | IC50 [2] [nM] | IC50 [3] [nM] | inhibition [5] | inhibition [6] | inhibition [7] | Ratio IC50 [8] | inhibition [9] | Activity [4]
1 | CCCCCCCCCCCCNC(=S)NCCCC[C@H](NC(=O)OCc1ccccc1)C(=O)Nc1ccccc1 | 81 | > 200000 | > 200000 | – | – | – | – | – | –
2 | CCCNC(=S)NCCCC[C@H](NC(=O)OCc1ccccc1)C(=O)Nc1cccc(O)c1 | > 100000 | > 100000 | > 100000 | inactive | inactive | inactive | – | – | –
3 | NC(=O)C1CCCc2c1[nH]c1ccc(Cl)cc21 (configuration not stated) | – | – | – | – | – | Active | – | – | –
4 | CCCCCCCCCCNC(=S)NCCCC[C@H](NC(=O)OCc1ccccc1)C(=O)Nc1cccc(O)c1 | 36 | 450 | > 100000 | Active | Active | Active | 12 | Dose-dependent effect | –
5 | CCCCCCCCNC(=S)NCCCC[C@H](NC(=O)OCc1ccccc1)C(=O)Nc1cccc(O)c1 | 120 | 1000 | > 100000 | – | – | – | 8 | – | –
6 | CCCCCNC(=S)NCCCC[C@H](NC(=O)OCc1ccccc1)C(=O)Nc1cccc(O)c1 | 1000 | 34000 | > 100000 | Active | Active | Active | 34 | – | –
7 | CCCCCCCCCCCCNC(=S)NCCCC[C@H](NC(=O)OCc1ccccc1)C(=O)Nc1cccc(O)c1 | 60 | 1000 | > 100000 | – | – | – | 17 | – | –

The next lines start with results.

Row | IC50 [1] [nM] | IC50 [2] [nM] | IC50 [3] [nM] | inhibition [5] | inhibition [6] | inhibition [7] | Ratio IC50 [8] | inhibition [9] | SMILES | Activity [4]
8 | 160 | 22000 | – | – | – | – | – | – | CCCCCCCNC(=S)NCCCC[C@H](NC(=O)OCc1ccccc1)C(=O)Nc1ccccc1 | –
9 | – | – | > 100000 | – | – | – | – | – | CCCCCCCCCCCCCC(=S)NCCCC[C@H](NC(=O)OCc1ccccc1)C(=O)Nc1ccccc1 | Non-Toxic
10 | 640 | 30000 | – | – | – | – | – | – | CCCCCCNC(=S)NCCCC[C@H](NC(=O)OCc1ccccc1)C(=O)Nc1ccccc1 | –
11 | > 100000 | > 100000 | > 100000 | – | – | – | – | – | CNC(=S)NCCCC[C@H](NC(=O)OCc1ccccc1)C(=O)Nc1cccc(O)c1 | –
